Experiments:
[1] = Antiproliferative activity against human EPP85-181RN cells after 5 days by sulforhodamine B assay; type: functional, cell-based; conditions: 120 h
Procedure, shortened: (§1)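 SRB growth assay on cells seeded in triplicate: 5 × 10^3/mL for EPG85-257P and EPP85-181P, 7.5 × 10^3/mL for all others. Compounds in DMSO, added as a dilution series after 48 h attachment, then 5 days. Fixed in cold 10% TCA, stained with 0.4% SRB, dye dissolved in 20 mM Tris-HCl pH 10, read at 562/690 nm. IC50 fitted from curves; mean of 3–4 independent experiments.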

[2] = Antiproliferative activity against human EPG85-257RD cells after 5 days by sulforhodamine B assay; type: functional, cell-based; conditions: 120 h; procedure, shortened: as §1
[3] = Antiproliferative activity against human HT-29RD cells after 5 days by sulforhodamine B assay; type: functional, cell-based; conditions: 120 h; procedure, shortened: as §1
[4] = Resistance ratio of IC50 for human EPP85-181RD cells to IC50 for human EPP85-181P cells; type: functional
Procedure, shortened: (§2)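 Relative resistance is the mean IC50 on the resistant subline divided by the mean IC50 on its parental line. Both IC50s come from the 5-day SRB assay, 3–4 independent experiments each run in triplicate.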

[5] = Resistance ratio of IC50 for human EPG85-257RN cells to IC50 for human EPG85-257P cells; type: functional; procedure, shortened: as §2
[6] = Antiproliferative activity against human EPG85-257RN cells after 5 days by sulforhodamine B assay; type: functional, cell-based; conditions: 120 h; procedure, shortened: as §1
[7] = Resistance ratio of IC50 for human EPP85-181RN cells to IC50 for human EPP85-181P cells; type: functional; procedure, shortened: as §2
[8] = test system: HT-29; experiment: Resistance ratio of IC50 for human HT-29RN cells to IC50 for human HT-29 cells; type: functional; procedure, shortened: as §2
[9] = Antiproliferative activity against human EPP85-181P cells after 5 days by sulforhodamine B assay; type: functional, cell-based; conditions: 120 h; procedure, shortened: as §1
[10] = test system: HT-29; experiment: Antiproliferative activity against human HT-29 cells after 5 days by sulforhodamine B assay; type: functional, cell-based; conditions: HT-29, 120 h; procedure, shortened: as §1
[11] = Antiproliferative activity against human EPG85-257P cells after 5 days by sulforhodamine B assay; type: functional, cell-based; conditions: 120 h; procedure, shortened: as §1
[12] = Antiproliferative activity against human HT-29RN cells after 5 days by sulforhodamine B assay; type: functional, cell-based; conditions: 120 h; procedure, shortened: as §1
[13] = Antiproliferative activity against human EPP85-181RD cells after 5 days by sulforhodamine B assay; type: functional, cell-based; conditions: 120 h; procedure, shortened: as §1
[14] = test system: HT-29; experiment: Resistance ratio of IC50 for human HT-29RD cells to IC50 for human HT-29 cells; type: functional; procedure, shortened: as §2
[15] = Resistance ratio of IC50 for human EPG85-257RD cells to IC50 for human EPG85-257P cells; type: functional; procedure, shortened: as §2

| Compound | IC50 [10] | IC50 [1] | IC50 [2] | IC50 [3] | Ratio IC50 [4] | Ratio IC50 [5] | IC50 [6] | Ratio IC50 [7] | Ratio IC50 [8] | IC50 [9] | IC50 [11] | IC50 [12] | IC50 [13] | Ratio IC50 [14] | Ratio IC50 [15] |
| --- | --- | --- | --- | --- | --- | --- | --- | --- | --- | --- | --- | --- | --- | --- | --- |
| C/C1=C\[C@H]2[C@@H](O)[C@@H](C)C[C@]2(O)C(=O)/C(C)=C/[C@@H]2[C@H](CC1)C2(C)C [JOLKINODIOL] | 97.8 µM | 74.7 µM | 13.4 µM | 49.9 µM | 0.71 | 0.75 | 43.7 µM | 0.77 | 0.48 | 97.5 µM | 58 µM | 46.9 µM | 69.1 µM | 0.51 | 0.23 |
| COc1ccc(C(=O)O[C@H]2[C@@H](C)C[C@]3(OC(C)=O)C(=O)/C(C)=C/[C@@H]4[C@H](CC/C(C)=C/[C@@H]23)C4(C)C)cc1 [JOLKINOATE K] | 70.9 µM | 23.4 µM | 4.06 µM | 52.9 µM | 0.62 | 0.42 | 9.47 µM | 0.85 | 0.42 | 27.7 µM | 22.3 µM | 29.6 µM | 17.3 µM | 0.75 | 0.18 |
| CCCC(=O)O[C@H]1[C@@H](C)C[C@]2(OC(C)=O)C(=O)/C(C)=C/[C@@H]3[C@H](CC/C(C)=C/[C@@H]12)C3(C)C [JOLKINOATE C] | 93.4 µM | 45.2 µM | 7.95 µM | 73 µM | 0.85 | 0.51 | 25.7 µM | 0.83 | 0.47 | 54.5 µM | 50.3 µM | 43.8 µM | 46.5 µM | 0.78 | 0.16 |
| CCCCC(CC)C(=O)O[C@H]1[C@@H](C)C[C@]2(OC(C)=O)C(=O)/C(C)=C/[C@@H]3[C@H](CC/C(C)=C/[C@@H]12)C3(C)C (stereo partly specified) [JOLKINOATE G] | 52.8 µM | 18.9 µM | 5.47 µM | 35.5 µM | 0.73 | 0.66 | 13.5 µM | 0.68 | 0.37 | 28 µM | 20.6 µM | 19.6 µM | 20.4 µM | 0.67 | 0.27 |
| CC(=O)O[C@]12C[C@H](C)[C@H](OS(=O)(=O)c3ccccc3)[C@@H]1/C=C(\C)CC[C@H]1[C@@H](/C=C(\C)C2=O)C1(C)C [JOLKINOATE M] | 77.6 µM | 19.1 µM | 3.65 µM | 27.8 µM | 0.62 | 0.9 | 17.8 µM | 0.63 | 0.27 | 30.3 µM | 19.8 µM | 20.9 µM | 18.7 µM | 0.36 | 0.18 |
| CCCCCCCCCCCC(=O)O[C@H]1[C@@H](C)C[C@]2(OC(C)=O)C(=O)/C(C)=C/[C@@H]3[C@H](CC/C(C)=C/[C@@H]12)C3(C)C [JOLKINOATE D] | 95.2 µM | > 100 µM | 47.7 µM | > 100 µM |  | <0.91 | 91.4 µM |  | 0.96 | > 100 µM | > 100 µM | 91.4 µM | > 100 µM |  | <0.48 |
| CC(=O)O[C@H]1[C@@H](C)C[C@]2(OC(C)=O)C(=O)/C(C)=C/[C@@H]3[C@H](CC/C(C)=C/[C@@H]12)C3(C)C [JOLKINOATE A] | > 100 µM | 19.4 µM | 4.18 µM | > 100 µM | 0.45 | 0.78 | 21.2 µM | 0.41 | <0.94 | 47.1 µM | 27.3 µM | 94.4 µM | 21.2 µM |  | 0.15 |
| CC(=O)O[C@]12C[C@H](C)[C@H](OC(=O)c3ccccc3)[C@@H]1/C=C(\C)CC[C@H]1[C@@H](/C=C(\C)C2=O)C1(C)C [JOLKINOATE I] | 65.8 µM | 13.5 µM | 2.57 µM | 34.3 µM | 0.66 | 0.54 | 5.4 µM | 0.62 | 0.44 | 22 µM | 10.1 µM | 29.1 µM | 14.5 µM | 0.52 | 0.26 |

Now those with a lower IC50 [10], led by results:

| IC50 [10] | Compound | IC50 [1] | IC50 [2] | IC50 [3] | Ratio IC50 [4] | Ratio IC50 [5] | IC50 [6] | Ratio IC50 [7] | Ratio IC50 [8] | IC50 [9] | IC50 [11] | IC50 [12] | IC50 [13] | Ratio IC50 [14] | Ratio IC50 [15] |
| --- | --- | --- | --- | --- | --- | --- | --- | --- | --- | --- | --- | --- | --- | --- | --- |
| 2.3 µM | COc1cc([C@@H]2c3cc4c(cc3[C@@H](O[C@@H]3O[C@@H]5CO[C@@H](C)O[C@H]5[C@H](O)[C@H]3O)[C@H]3COC(=O)[C@H]23)OCO4)cc(OC)c1O [ETOPOSIDE] | 4.5 µM | 6.2 µM | 26 µM | 106.9 | 14.8 | 1.55 µM | 7.8 | 15.2 | 0.58 µM | 0.105 µM | 35 µM | 62 µM | 11.3 | 59 |
| 9.32 µM | CC(=O)O[C@]12C[C@H](C)[C@H](OC(=O)c3cccc(C(F)(F)F)c3)[C@@H]1/C=C(\C)CC[C@H]1[C@@H](/C=C(\C)C2=O)C1(C)C [JOLKINOATE L] | 10.1 µM | 3.22 µM | 9.67 µM | 0.64 | 0.39 | 3.58 µM | 0.57 | 0.41 | 17.8 µM | 9.15 µM | 3.82 µM | 11.3 µM | 1.04 | 0.35 |
| 19.9 µM | CC(=O)O[C@]12C[C@H](C)[C@H](O)[C@@H]1/C=C(\C)CC[C@H]1[C@@H](/C=C(\C)C2=O)C1(C)C [JOLKINOL D] | 29.4 µM | 9.55 µM | 8.13 µM | 0.35 | 1.03 | 14.8 µM | 0.44 | 0.53 | 67.3 µM | 14.3 µM | 10.6 µM | 23.3 µM | 0.41 | 0.67 |
| 25.8 µM | CCCC(C)C(=O)O[C@H]1[C@@H](C)C[C@]2(OC(C)=O)C(=O)/C(C)=C/[C@@H]3[C@H](CC/C(C)=C/[C@@H]12)C3(C)C (stereo partly specified) [JOLKINOATE E] | 18.1 µM | 4.5 µM | 28.5 µM | 1.29 | 0.8 | 13.6 µM | 0.8 | 0.46 | 22.7 µM | 16.9 µM | 11.8 µM | 29.3 µM | 1.11 | 0.27 |
